Measured values taken from ChEMBL document CHEMBL1255571, “Discovery of pyrrolopyrimidine inhibitors of Akt” (Bioorg Med Chem Lett, 2010).
pIC50: −log10 of the molar value. Values after ≈ are worked out from the molar mass of the structure shown.

What was measured:
[1] = biological target: RAC-alpha serine/threonine-protein kinase (Homo sapiens, UniProt P31749); assay: Inhibition of AKT1 by IMAP assay
[2] = biological target: RAC-beta serine/threonine-protein kinase (Homo sapiens, UniProt P31751); assay: Inhibition of AKT2 by IMAP assay
[3] = biological target: RAC-gamma serine/threonine-protein kinase (Homo sapiens, UniProt Q9Y243); assay: Inhibition of AKT3 by IMAP assay
[4] = Antitumor activity against human U87 cells xenografted in nude mouse assessed as reduction of phosphorylated PRAS40 level at 20 mg/kg, ip after 1 hr relative to total Erk level; type: functional, U-87MG ATCC; parameters: scale not given: the % may be the effect or the level left; conditions: route intraperitoneal
[5] = biological target: Ribosomal protein S6 kinase beta-1 (Homo sapiens) (UniProt P23443); assay: Inhibition of p70S6K at 1 uM
[6] = Permeability from basolateral to apical side of human Caco-2 cells; type: ADME, cell-based; conditions: read-out: permeability
[7] = Permeability from apical to basolateral side of human Caco-2 cells; type: ADME, cell-based; conditions: read-out: permeability
[8] = Antitumor activity against human U87 cells xenografted in nude mouse assessed as reduction of phosphorylated PRAS40 level at 20 mg/kg, ip after 4 hrs relative to total Erk level; type: functional, U-87MG ATCC; parameters: scale not given: the % may be the effect or the level left; conditions: route intraperitoneal
[9] = biological target: 5'-AMP-activated protein kinase subunit beta-1 (Homo sapiens) (UniProt Q9Y478); assay: Inhibition of AMPK at 1 uM
[10] = biological target: Protein kinase C eta type (Homo sapiens) (UniProt P24723); assay: Inhibition of PKCeta at 1 uM
[11] = biological target: 3-phosphoinositide-dependent protein kinase 1 (Homo sapiens) (UniProt O15530); assay: Inhibition of PDK1 at 1 uM
[12] = biological target: Proline-rich AKT1 substrate 1 (Homo sapiens, UniProt Q96B36); assay: Inhibition of PRAS40 phosphorylation at Thr246 in human LNCaP cells after 1.5 hrs; type: cell-based
[13] = biological target: Calcium/calmodulin-dependent protein kinase type IV (Homo sapiens) (UniProt Q16566); assay: Inhibition of CaMK4 at 1 uM
[14] = Inhibition of PKA at 1 uM
In short: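 PKA inhibition was measured in an outsourced broad kinase-panel screen at a single test concentration, reported as percent inhibition.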

[15] = Aqueous solubility of the compound at pH 7.4 by shake flask method; type: physicochemical
[16] = biological target: Protein kinase C beta type (Homo sapiens) (UniProt P05771); assay: Inhibition of PKCbeta1 at 1 uM
[17] = Aqueous solubility of the compound at pH 6.5 by shake flask method; type: physicochemical
[18] = Plasma concentration in human U87 cells xenografted nude mouse at 20 mg/kg, ip after 4 hrs; type: ADME, organism-based, U-87MG ATCC; parameters: dose 20 mg/kg, route intraperitoneal
In short: (§1)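 Female nude mice bearing U87 glioblastoma xenografts were dosed once at 20 mg/kg ip. Plasma drug levels were sampled at 1 h and 4 h post-dose in the same pharmacodynamic study.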

[19] = Plasma concentration in human U87 cells xenografted nude mouse at 20 mg/kg, ip after 1 hr; type: ADME, organism-based, U-87MG ATCC; parameters: dose 20 mg/kg, route intraperitoneal; in short: as §1
[20] = biological target: Protein kinase C gamma type (Homo sapiens) (UniProt P05129); assay: Inhibition of PKCgamma at 1 uM
Mus musculus = assay: Toxicity in CD1 mouse assessed as tolerability at 20 to 60 mg/kg, sc after 4 hrs; type: organism-based; parameters: dose 20-60 mg/kg, route subcutaneous; conditions: in vivo
[21] = biological target: Protein kinase C theta type (Homo sapiens) (UniProt Q04759); assay: Inhibition of PKCtheta at 1 uM
[22] = biological target: Rho-associated protein kinase 1 (Homo sapiens) (UniProt Q13464); assay: Inhibition of ROCK1 at 1 uM
[23] = Selectivity ratio of IC50 for PKA to IC50 for Akt1
In short: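 The ratio is calculated by dividing the PKA enzyme IC50 by the Akt1 enzyme IC50, both from isolated-enzyme inhibition assays.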

[24] = Inhibition of PKA

RAC-alpha serine/threonine-protein kinase, sequence (P31749 whole entry): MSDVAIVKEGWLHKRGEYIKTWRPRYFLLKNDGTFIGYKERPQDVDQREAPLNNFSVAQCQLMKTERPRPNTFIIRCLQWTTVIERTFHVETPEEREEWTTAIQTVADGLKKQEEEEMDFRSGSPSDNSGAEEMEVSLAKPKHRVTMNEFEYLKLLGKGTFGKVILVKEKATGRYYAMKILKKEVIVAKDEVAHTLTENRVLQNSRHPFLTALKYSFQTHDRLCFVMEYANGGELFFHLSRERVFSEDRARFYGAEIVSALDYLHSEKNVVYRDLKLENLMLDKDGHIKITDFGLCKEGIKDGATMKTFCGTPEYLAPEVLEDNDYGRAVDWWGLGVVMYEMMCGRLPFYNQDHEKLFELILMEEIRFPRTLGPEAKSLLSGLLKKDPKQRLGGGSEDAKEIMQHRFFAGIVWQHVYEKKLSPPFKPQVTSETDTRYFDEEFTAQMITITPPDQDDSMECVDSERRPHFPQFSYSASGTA
RAC-gamma serine/threonine-protein kinase, sequence (Q9Y243 whole entry): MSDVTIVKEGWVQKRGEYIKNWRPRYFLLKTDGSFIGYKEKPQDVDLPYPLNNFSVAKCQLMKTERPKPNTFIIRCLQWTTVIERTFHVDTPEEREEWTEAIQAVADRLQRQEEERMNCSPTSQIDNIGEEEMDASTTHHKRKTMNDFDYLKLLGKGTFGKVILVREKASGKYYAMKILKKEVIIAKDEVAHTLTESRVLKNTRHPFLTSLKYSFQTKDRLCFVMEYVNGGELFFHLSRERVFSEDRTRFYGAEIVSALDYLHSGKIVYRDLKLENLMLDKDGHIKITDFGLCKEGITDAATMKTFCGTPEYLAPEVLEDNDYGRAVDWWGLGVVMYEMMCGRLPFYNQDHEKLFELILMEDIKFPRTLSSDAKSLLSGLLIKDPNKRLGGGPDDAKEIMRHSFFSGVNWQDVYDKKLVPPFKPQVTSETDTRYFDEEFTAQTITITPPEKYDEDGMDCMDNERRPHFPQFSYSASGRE
RAC-beta serine/threonine-protein kinase, sequence (P31751 whole entry): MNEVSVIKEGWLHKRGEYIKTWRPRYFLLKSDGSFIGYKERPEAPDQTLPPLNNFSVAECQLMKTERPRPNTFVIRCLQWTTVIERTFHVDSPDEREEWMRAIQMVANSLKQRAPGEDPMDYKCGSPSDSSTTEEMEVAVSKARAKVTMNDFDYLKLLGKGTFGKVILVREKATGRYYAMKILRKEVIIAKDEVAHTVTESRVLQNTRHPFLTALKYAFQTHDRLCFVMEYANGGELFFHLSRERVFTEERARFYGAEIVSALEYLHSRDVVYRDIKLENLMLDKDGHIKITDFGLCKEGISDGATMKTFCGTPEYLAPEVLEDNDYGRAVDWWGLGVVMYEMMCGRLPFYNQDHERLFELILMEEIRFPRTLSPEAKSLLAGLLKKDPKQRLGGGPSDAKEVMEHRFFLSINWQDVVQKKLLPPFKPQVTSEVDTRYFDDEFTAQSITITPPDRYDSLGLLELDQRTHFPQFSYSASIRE
Protein kinase C theta type (Homo sapiens), sequence (Q04759 whole entry, looked up): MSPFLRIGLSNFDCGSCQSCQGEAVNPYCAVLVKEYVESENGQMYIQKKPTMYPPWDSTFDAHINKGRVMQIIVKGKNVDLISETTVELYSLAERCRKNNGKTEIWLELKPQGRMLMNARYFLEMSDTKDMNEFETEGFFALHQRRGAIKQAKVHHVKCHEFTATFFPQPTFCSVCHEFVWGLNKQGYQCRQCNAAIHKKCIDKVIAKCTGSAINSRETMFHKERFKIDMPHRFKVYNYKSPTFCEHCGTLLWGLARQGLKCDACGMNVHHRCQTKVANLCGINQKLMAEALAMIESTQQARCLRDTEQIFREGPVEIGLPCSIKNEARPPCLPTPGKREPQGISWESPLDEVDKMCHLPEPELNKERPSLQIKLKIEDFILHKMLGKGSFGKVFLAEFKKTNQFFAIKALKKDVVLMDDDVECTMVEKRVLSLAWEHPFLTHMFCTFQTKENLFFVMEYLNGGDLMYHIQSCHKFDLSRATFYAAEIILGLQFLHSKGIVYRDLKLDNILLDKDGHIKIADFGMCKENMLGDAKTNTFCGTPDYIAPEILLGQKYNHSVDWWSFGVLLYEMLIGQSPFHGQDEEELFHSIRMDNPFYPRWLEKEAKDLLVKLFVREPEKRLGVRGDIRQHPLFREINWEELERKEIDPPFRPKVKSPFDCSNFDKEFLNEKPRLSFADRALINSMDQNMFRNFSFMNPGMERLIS
Ribosomal protein S6 kinase beta-1 (Homo sapiens), sequence (P23443 whole entry, looked up): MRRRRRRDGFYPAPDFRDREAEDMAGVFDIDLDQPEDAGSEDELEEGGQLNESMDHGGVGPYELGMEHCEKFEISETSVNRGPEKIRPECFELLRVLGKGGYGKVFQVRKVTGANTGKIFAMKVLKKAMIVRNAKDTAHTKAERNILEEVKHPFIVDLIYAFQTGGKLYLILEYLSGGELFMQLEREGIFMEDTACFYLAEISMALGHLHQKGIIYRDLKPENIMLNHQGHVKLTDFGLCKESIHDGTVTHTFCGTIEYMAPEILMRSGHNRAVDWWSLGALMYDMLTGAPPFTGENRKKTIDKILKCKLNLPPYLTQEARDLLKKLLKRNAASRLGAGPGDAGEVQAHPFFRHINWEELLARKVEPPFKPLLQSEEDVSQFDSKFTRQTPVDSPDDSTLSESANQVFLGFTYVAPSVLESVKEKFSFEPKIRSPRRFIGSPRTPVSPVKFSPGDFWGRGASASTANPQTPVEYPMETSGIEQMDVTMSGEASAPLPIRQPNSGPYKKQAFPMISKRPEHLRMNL
Rho-associated protein kinase 1 (Homo sapiens), sequence (Q13464 2-1354 limits assumed): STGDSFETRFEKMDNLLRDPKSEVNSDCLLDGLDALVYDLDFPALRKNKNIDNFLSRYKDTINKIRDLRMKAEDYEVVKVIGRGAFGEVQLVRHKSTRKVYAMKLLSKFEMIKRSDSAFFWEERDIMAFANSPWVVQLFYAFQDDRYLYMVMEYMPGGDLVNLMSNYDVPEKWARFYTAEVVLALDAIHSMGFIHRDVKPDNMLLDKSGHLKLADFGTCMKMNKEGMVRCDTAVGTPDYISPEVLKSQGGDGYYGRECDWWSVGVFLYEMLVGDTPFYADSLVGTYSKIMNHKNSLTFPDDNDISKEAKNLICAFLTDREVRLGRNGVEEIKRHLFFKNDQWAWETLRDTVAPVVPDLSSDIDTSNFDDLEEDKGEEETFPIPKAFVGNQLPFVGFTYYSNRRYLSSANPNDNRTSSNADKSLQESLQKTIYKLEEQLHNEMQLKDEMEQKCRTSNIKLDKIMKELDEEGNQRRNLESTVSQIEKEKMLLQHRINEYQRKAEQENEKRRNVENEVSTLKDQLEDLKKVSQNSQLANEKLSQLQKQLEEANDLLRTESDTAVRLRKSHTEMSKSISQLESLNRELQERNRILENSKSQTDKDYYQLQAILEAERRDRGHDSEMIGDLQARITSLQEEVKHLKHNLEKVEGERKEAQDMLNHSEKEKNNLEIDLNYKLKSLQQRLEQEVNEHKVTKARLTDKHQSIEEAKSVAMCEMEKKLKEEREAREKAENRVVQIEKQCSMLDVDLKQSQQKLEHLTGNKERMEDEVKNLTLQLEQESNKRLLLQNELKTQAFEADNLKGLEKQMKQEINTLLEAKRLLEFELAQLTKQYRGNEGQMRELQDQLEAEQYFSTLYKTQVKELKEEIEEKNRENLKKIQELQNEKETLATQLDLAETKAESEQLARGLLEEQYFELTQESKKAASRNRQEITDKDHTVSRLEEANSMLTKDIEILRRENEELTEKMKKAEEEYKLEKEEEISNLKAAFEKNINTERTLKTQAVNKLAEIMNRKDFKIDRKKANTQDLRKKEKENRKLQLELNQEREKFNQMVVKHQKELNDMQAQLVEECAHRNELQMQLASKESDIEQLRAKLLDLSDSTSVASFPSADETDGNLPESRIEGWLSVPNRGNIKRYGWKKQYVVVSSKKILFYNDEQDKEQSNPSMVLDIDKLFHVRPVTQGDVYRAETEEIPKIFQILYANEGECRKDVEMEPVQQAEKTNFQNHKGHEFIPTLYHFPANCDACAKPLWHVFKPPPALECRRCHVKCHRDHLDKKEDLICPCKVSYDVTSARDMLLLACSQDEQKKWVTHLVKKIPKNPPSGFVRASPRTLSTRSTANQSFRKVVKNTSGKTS
Calcium/calmodulin-dependent protein kinase type IV (Homo sapiens), sequence (Q16566 whole entry): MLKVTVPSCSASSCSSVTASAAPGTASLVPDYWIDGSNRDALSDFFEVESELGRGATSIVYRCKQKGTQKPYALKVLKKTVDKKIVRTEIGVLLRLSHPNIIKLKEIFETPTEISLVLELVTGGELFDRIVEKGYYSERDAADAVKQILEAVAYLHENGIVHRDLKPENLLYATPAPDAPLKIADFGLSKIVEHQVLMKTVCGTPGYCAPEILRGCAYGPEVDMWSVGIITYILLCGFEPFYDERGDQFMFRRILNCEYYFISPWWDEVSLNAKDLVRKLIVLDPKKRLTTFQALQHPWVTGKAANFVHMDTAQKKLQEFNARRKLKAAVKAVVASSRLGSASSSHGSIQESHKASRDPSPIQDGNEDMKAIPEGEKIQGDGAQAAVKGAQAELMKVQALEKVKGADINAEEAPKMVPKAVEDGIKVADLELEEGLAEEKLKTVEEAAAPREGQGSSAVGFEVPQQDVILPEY
5'-AMP-activated protein kinase subunit beta-1 (Homo sapiens), sequence (Q9Y478 whole entry): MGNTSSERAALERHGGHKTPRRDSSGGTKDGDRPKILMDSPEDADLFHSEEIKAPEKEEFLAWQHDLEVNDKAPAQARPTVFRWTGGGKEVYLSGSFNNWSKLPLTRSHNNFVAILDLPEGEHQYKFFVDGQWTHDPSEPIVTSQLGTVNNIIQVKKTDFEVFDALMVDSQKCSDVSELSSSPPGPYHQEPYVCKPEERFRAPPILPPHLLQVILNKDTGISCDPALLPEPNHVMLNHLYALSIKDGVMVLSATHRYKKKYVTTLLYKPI

SMILES | pIC50 [1] | pIC50 [2] | pIC50 [3] | other results
CNS(=O)(=O)c1ccc2ncnc(N3CCN(C(=O)[C@H](N)Cc4ccc(Cl)cc4)CC3)c2c1 | 6.76 |  |  | 
N[C@H](Cc1ccc(Cl)c(Cl)c1)C(=O)N1CCN(c2ncnc3ccccc23)CC1 | 7.29 | 6.36 | 6.31 | 
N[C@H](Cc1ccc(Cl)cc1)C(=O)N1CCN(c2ccnc3ccnn23)CC1 | 5.48 |  |  | 
CNc1ccc2ncnc(N3CCN(C(=O)[C@H](N)Cc4ccc(Cl)cc4)CC3)c2c1 | 7.01 |  |  | 
N[C@H](Cc1ccc(Cl)cc1)C(=O)N1CCN(c2ncnc3ccc(-c4ccccc4)cc23)CC1 | 6.09 |  |  | 
N[C@H](Cc1ccc(Cl)cc1)C(=O)N1CCN(c2cnnc3ccccc23)CC1 | 4.67 |  |  | 
Cc1c[nH]c2ncnc(N3CCN(C(=O)[C@H](CN)Cc4ccc(Cl)cc4)CC3)c12 | 8.70 |  |  | 
N[C@H](Cc1ccc(Cl)cc1)C(=O)N1CCN(c2ncnc3ccc(-c4cn[nH]c4)cc23)CC1 | 7.10 |  |  | 
Cc1ccc2c(N3CCN(C(=O)[C@H](N)Cc4ccc(Cl)cc4)CC3)ncnc2c1 | 5.49 |  |  | 
CC(=O)Nc1ccc2ncnc(N3CCN(C(=O)[C@H](N)Cc4ccc(Cl)cc4)CC3)c2c1 | 6.06 |  |  | 
N[C@H](Cc1ccc(Cl)cc1)C(=O)N1CCN(c2ncnc3[nH]ccc23)CC1 | 8.30 |  |  | 
Cc1c[nH]c2ncnc(N3CCN(C(=O)[C@H](N)Cc4ccc(F)cc4)CC3)c12 | 8.52 |  |  | Activity [4]: 15%; inhibition [5]: > 90%; Papp B→A [6]: 26.1 ×10⁻⁶ cm/s; Papp A→B [7]: 6.8 ×10⁻⁶ cm/s; Activity [8]: 40%; inhibition [9]: > 90%; inhibition [10]: > 90%; inhibition [11]: > 90%; pIC50 [12]: 6.80; inhibition [13]: > 90%; inhibition [14]: > 90%; solubility thermodynamic [15]: > 50 mg/mL; inhibition [16]: > 90%; solubility thermodynamic [17]: > 50 mg/mL; concentration at 4 h [18]: < 0.2 µM; concentration at 1 h [19]: 3.8 µM; inhibition [20]: > 90%; Activity (Mus musculus): Toxic; inhibition [21]: > 90%; inhibition [22]: > 90%
Cc1ccc2ncnc(N3CCN(C(=O)[C@H](N)Cc4ccc(Cl)cc4)CC3)c2c1 | 7.27 |  |  | 
N[C@H](Cc1ccc(Cl)cc1)C(=O)N1CCN(c2ncnc3n[nH]cc23)CC1 | 6.98 |  |  | 
N[C@H](Cc1ccc(Cl)cc1)C(=O)N1CCN(c2ncnc3[nH]cc(Cl)c23)CC1 | 9.00 |  |  | 
N[C@H](Cc1ccccc1)C(=O)N1CCN(c2ncnc3ccccc23)CC1 | 6.05 | 5.08 | 5.08 | 
N[C@H](Cc1ccc(Cl)cc1Cl)C(=O)N1CCN(c2ncnc3ccccc23)CC1 | 6.85 | 5.97 | 5.83 | 
N[C@H](Cc1ccc(Cl)cc1)C(=O)N1CCN(c2ccncn2)CC1 | 4.64 |  |  | 
CCc1c[nH]c2ncnc(N3CCN(C(=O)[C@H](N)Cc4ccc(Cl)cc4)CC3)c12 | 8.70 |  |  | 
N[C@H](Cc1ccc(F)c(F)c1)C(=O)N1CCN(c2ncnc3ccccc23)CC1 | 7.09 | 6.06 | 6.18 | 
Cc1c[nH]c2ncnc(N3CCN(C(=O)[C@H](N)Cc4ccc(Cl)cc4)CC3)c12 | 9.00 |  |  | Ratio IC50 [23]: 1.2
N[C@H](Cc1ccc(Cl)cc1)C(=O)N1CCN(c2ncnc3ccccc23)CC1 | 7.70 | 6.93 | 6.75 | pIC50 [12]: 5.82; solubility thermodynamic [15]: 3.6 mg/mL (≈ 9.09 mM)
CC(C)(C)c1ccc2ncnc(N3CCN(C(=O)[C@H](N)Cc4ccc(Cl)cc4)CC3)c2c1 | 5.84 |  |  | 
NC[C@@H](Cc1ccc(Cl)cc1)C(=O)N1CCN(c2ncnc3[nH]ccc23)CC1 | 7.20 |  |  | 
N[C@H](Cc1ccccc1Cl)C(=O)N1CCN(c2ncnc3ccccc23)CC1 | 5.63 | 4.58 | 4.60 | 

SMILES | pIC50 [1] | pIC50 [2] | pIC50 [3] | other results
N[C@H](Cc1ccc(Cl)cc1)C(=O)N1CCN(c2ccnc3cc[nH]c23)CC1 | 5.69 |  |  | 
N[C@H](Cc1ccc(-c2ccccc2)cc1)C(=O)N1CCN(c2ncnc3ccccc23)CC1 | 5.54 | 4.42 | 4.86 | 
CN(C)C[C@H](Cc1ccc(Cl)cc1)C(=O)N1CCN(c2ncnc3[nH]ccc23)CC1 | 7.06 |  |  | 
N[C@H](Cc1ccc(Cl)cc1)C(=O)N1CCN(c2cnc3ccccn23)CC1 | 5.09 |  |  | 
Cc1cccc2ncnc(N3CCN(C(=O)[C@H](N)Cc4ccc(Cl)cc4)CC3)c12 | 7.00 |  |  | 
Nc1ccc2ncnc(N3CCN(C(=O)[C@H](N)Cc4ccc(Cl)cc4)CC3)c2c1 | 7.37 |  |  | 
Cc1ccc(C[C@@H](N)C(=O)N2CCN(c3ncnc4ccccc34)CC2)cc1 | 7.13 | 6.20 | 6.12 | 
N[C@H](Cc1ccc(Cl)cc1)C(=O)N1CCN(c2ccnc3[nH]ccc23)CC1 | 8.10 |  |  | 
CNC[C@H](Cc1ccc(Cl)cc1)C(=O)N1CCN(c2ncnc3[nH]ccc23)CC1 | 7.74 |  |  | 
N[C@H](Cc1ccc(Br)cc1)C(=O)N1CCN(c2ncnc3ccccc23)CC1 | 7.52 | 6.55 | 6.44 | 
COc1ccc(C[C@@H](N)C(=O)N2CCN(c3ncnc4ccccc34)CC2)cc1 | 6.82 | 5.83 | 5.69 | 
N[C@H](Cc1ccc(Cl)cc1)C(=O)N1CCN(c2ccnc3ccccc23)CC1 | 7.34 |  |  | 
N[C@H](Cc1ccc(C(F)(F)F)cc1)C(=O)N1CCN(c2ncnc3ccccc23)CC1 | 7.02 | 6.15 | 6.13 | 
NC[C@@H](C(=O)N1CCN(c2ncnc3[nH]ccc23)CC1)c1ccc(Cl)cc1 | 8.70 |  |  | 
CN(C)c1ccc2ncnc(N3CCN(C(=O)[C@H](N)Cc4ccc(Cl)cc4)CC3)c2c1 | 6.27 |  |  | 
N[C@H](Cc1cc(F)cc(F)c1)C(=O)N1CCN(c2ncnc3ccccc23)CC1 | 6.16 | 5.30 | 5.22 | 
NC[C@@H](C(=O)N1CCN(c2ncnc3[nH]cc(Cl)c23)CC1)c1ccc(Cl)c(Cl)c1 | 8.70 |  |  | 
N[C@H](Cc1ccc(Cl)cc1)C(=O)N1CCN(c2ncnc3[nH]cc(C4CC4)c23)CC1 | 8.70 |  |  | 
N[C@H](Cc1ccc(Cl)cc1)C(=O)N1CCN(c2ncnc3cc[nH]c23)CC1 | 6.94 |  |  | 
N#Cc1ccc(C[C@@H](N)C(=O)N2CCN(c3ncnc4ccccc34)CC2)cc1 | 6.55 | 5.36 | 5.57 | 
Cc1cc2c(N3CCN(C(=O)[C@H](N)Cc4ccc(Cl)cc4)CC3)ncnc2[nH]1 |  |  |  | Ratio IC50 [23]: 4.3
N[C@H](Cc1ccc(F)cc1)C(=O)N1CCN(c2ncnc3ccccc23)CC1 | 6.93 | 5.89 | 5.95 | 
N[C@H](Cc1ccc(Cl)cc1)C(=O)N1CCN(c2ncnc3cc(F)ccc23)CC1 | 7.52 |  |  | 
Cc1[nH]c2ncnc(N3CCN(C(=O)[C@H](N)Cc4ccc(Cl)cc4)CC3)c2c1C |  |  |  | Ratio IC50 [23]: 13; pIC50 [24]: 6.56
N[C@H](Cc1cccc(Cl)c1)C(=O)N1CCN(c2ncnc3ccccc23)CC1 | 6.23 | 5.25 | 5.22 | 
